The values that follow come from PMC7864382 (Clinical cancer research : an official journal of the …, 2020).

Several values for one entry are separate records, joined by “and”; a condition that tells them apart may be missing. Equal entries are not always repeated. Where two headings read alike, the source gives them in different places.

In data set [1] the test system is pS6RP, p4EBP1, survivin in MDA-MB-468 and HCC1937 cells. Description: Immunoblotting of mTOR pathway effectors and survivin. The data set is classed as cell-based, Human. The settings on record: immunoblot, 50 nmol/L at 24 hours, 100 nmol/L at 72 hours; for pS6RP (mTOR pathway effector) level: alisertib-sensitive and -resistant TNBC cell lines. In short, it runs like this:
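Cells were seeded in 6-well plates for 24 h, then exposed to test compounds at 50 nmol/L for 24 h or 100 nmol/L for 72 h, alone or combined. Cells were harvested with trypsin/EDTA and lysed. 50 µg protein was run on 4–12% Bis-Tris gels and transferred to nitrocellulose. Primary antibodies (S6RP, pS6RP, 4EBP1, p4EBP1, survivin, α-tubulin) were used at 1:1,000 overnight, with DyLight secondaries and infrared imaging.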

In data set [2] the test system is CAL51 FUCCI cells. Description: FUCCI cell-cycle analysis and relative growth. The data set is classed as cell-based, Human. The settings on record: 100 nmol/L each, 0 to 96 hours. A digest of the protocol: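 CAL51 cells transduced with the FUCCI biosensor (G1 red, S/G2–M green) were plated and treated with each test compound at 100 nmol/L, alone or combined. Live-cell fluorescence microscopy in an environmentally controlled chamber ran from 0 to 96 h. Relative growth came from time-lapse image growth curves. Combination was compared with single agents at 72 and 96 h.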

Data set [3] relates to CU_TNBC_004 PDX model. Description: Tumor growth inhibition in TNBC PDX model CU_TNBC_004. The conditions noted are these: CU_TNBC_004 (alisertib-resistant); TAK-228 0.5 mg/kg daily, alisertib 30 mg/kg daily, p.o.; vs vehicle. The class given is in vivo, mouse. A digest of the protocol: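 Tumor sections were implanted subcutaneously into both flanks by 12-gauge trocar. At an average of 150–300 mm³, mice were randomized to four arms: vehicle, 0.5 mg/kg daily, 30 mg/kg daily, or both combined, all by oral gavage. Caliper measurements and body weights were taken twice weekly; volume = length × width² × 0.52. TGI = [1 − (mean final treated volume/mean final vehicle volume)] × 100.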

Data set [4] has as its system CU_TNBC_007 PDX model. The data set is described as follows: Tumor growth inhibition in TNBC PDX model CU_TNBC_007. The data set is classed as in vivo, mouse. The settings on record: TAK-228 0.5 mg/kg daily, alisertib 30 mg/kg daily, vs vehicle. A digest of the protocol:
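PDX tumor sections were implanted subcutaneously via 12-gauge trocar into both flanks. At a mean of 150–300 mm³ mice were randomized to four arms: vehicle, 0.5 mg/kg daily, 30 mg/kg daily, or combination, all given by oral gavage. Calipers were read twice weekly and volume = length × width² × 0.52. TGI = [1 − (mean final treated volume / mean final vehicle volume)] × 100.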

Data set [5] has as its system CU_TNBC_004 PDX model. The data set is described as follows: SA-β-gal staining and H&E of PDX tumors. The data set is classed as in vivo, mouse. In short, it runs like this:
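PDX tumors were grown subcutaneously in both flanks. At 150–300 mm³ mice were randomized to vehicle, 0.5 mg/kg daily, 30 mg/kg daily, or combination by oral gavage. Tumors were OCT-embedded, frozen in liquid nitrogen, and cryosectioned. Slides were fixed and stained for SA-β-gal activity at pH 6.0. Matched H&E slides were reviewed by a pathologist to confirm tumor cells. Images were taken at 40×.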

Data set [6] concerns patients with advanced solid tumors.
Data set [7] has as its system TNBC patients. The conditions noted are these: alisertib monotherapy, 14 TNBC patients, phase II trial; cited from earlier work.
Data set [8] relates to patients with ER+/HER2− metastatic breast cancer. The settings on record: cited from earlier work.
The conditions of data set [9]: human; ref earlier clinical trials; cited from earlier work.
For data set [10], the system named is CU_TNBC_004 PDX model. The data set is described as follows: Immunofluorescence. The data set is classed as in vivo, mouse. The settings on record: CU_TNBC_004 tumors. A digest of the protocol:
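PDX tumor pieces were implanted subcutaneously by trocar into both flanks. At 150–300 mm³ mice were randomized to vehicle, 0.5 mg/kg daily, 30 mg/kg daily, or combination, all by oral gavage. Frozen OCT tumor sections were fixed and blocked (1% BSA/PBS, 1 h, 37°C), then stained with BAX and DR5 primaries and Alexa Fluor 488/555 secondaries (1 h, 37°C). DAPI counterstain was followed by confocal imaging at 60×.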

Data set [11] can be described thus: Phase I trial pharmacokinetics in human plasma. The class given is in vivo.
Setting [12] is: single-agent alisertib, standard dosing schedule.
[13] abbreviates: human, plasma, oral, 1 mg, TAK-228 combo dose with alisertib, 1 mg cohort.
Where [14] appears, read: human, plasma, oral, 1 mg, TAK-228 run-in dose (single agent), 1 mg cohort.
The mark [15] stands for this setting: human, plasma, oral, 3 mg, TAK-228 run-in dose (single agent), 3 mg cohort.

In the case of `COc1cc(Nc2ncc3c(n2)-c2ccc(Cl)cc2C(c2c(F)cccc2OC)=NC3)ccc1C(=O)O` [alisertib], in [1], the “survivin (antiapoptotic protein) level” value is reported as “increase” and the “pS6RP (mTOR pathway effector) level” value was “increase”. For the same compound, in [2], the “Cell-cycle status (FUCCI)” value is recorded as “continued progression through the cell cycle”. For the same compound, the TGI in data set [3] is 35.09% and 35.1%. Further, in data set [4], the TGI was 51.74% and 51.7%. Further, the “Senescent cells by SA-β-gal staining” value in data set [5] is on record as “scattered senescent cells”. Further, in data set [6] (b.i.d. days 1 to 7 of a 21-day cycle, oral), the “MTD / RP2D of alisertib in combination with TAK-228” value came to 30 mg. The “Most common toxicities attributed to the drug(s)” value in data set [6] (in vivo) was “neutropenia and fatigue”. Besides, the median progression-free survival in data set [7] is 1.5 months. In addition, the “grade ≥3 neutropenia or stomatitis” value in data set [8] (intermittent alisertib schedule in combination with fulvestrant) is “no grade ≥3 neutropenia or stomatitis”. Further, in data set [8] (setting [12]), the “grade 3 to 4 neutropenia” value is 57% and the “grade 3 to 4 stomatitis” value is recorded as 15%. In addition, in data set [9], the half-life entry is reported as “approximately 20 hours”.
`CC(C)n1nc(-c2ccc3oc(N)nc3c2)c2c(N)ncnc21` [TAK-228]: the p4EBP1 level result in data set [1] was “decrease”. The “survivin (antiapoptotic protein) level” value in [1] is “decrease”. Besides, the “pS6RP (mTOR pathway effector) level” value in data set [1] is listed as “decrease”. Besides, the “Cell-cycle status (FUCCI)” value in [2] was “continued progression through the cell cycle”. The inhibition of tumour growth (TGI) in [3] is 54.47% and 54.5%; in data set [4], 30.73% and 30.7%. Moreover, the “Senescent cells by SA-β-gal staining” value in [5] is recorded as “not observed”. The “cytoplasmic BAX” value in data set [10] is listed as “increase”. In data set [11] (TAK-228 combo dose with alisertib, 2 mg cohort), this compound registered a half-life of 6.0 ± 2.1 h. Further, the AUC in data set [11] (setting [13]) is 47.4 ± 13.8 ng·h/mL; in data set [11] (setting [14]), 46.7 ± 13.1 ng·h/mL; in [11] (setting [15]) it was 154 ± 110 ng·h/mL. The Cmax turned out to be 8.6 ± 4.2 ng/mL in [11] (setting [13]); 7.7 ± 2.6 ng/mL in data set [11] (setting [14]); 24.7 ± 13.6 ng/mL in data set [11] (human, plasma, oral, 2 mg, TAK-228 combo dose with alisertib, 2 mg cohort); 24.2 ± 8.8 ng/mL in data set [11] (human, plasma, oral, 2 mg, TAK-228 run-in dose (single agent), 2 mg cohort); 25.7 ± 9.4 ng/mL in data set [11] (setting [15]). Moreover, the Tmax in data set [11] (human, plasma, oral, 3 mg, Tmax, TAK-228 run-in dose (single agent), 3 mg cohort) turned out to be 1.3 ± 1.1 h. Besides, the “Patients with adverse effects at least possibly related to the drug” value in [6] (18 patients, combination treatment) is recorded as 72%. The “Most common toxicities attributed to the drug(s)” value in [6] (attribution to TAK-228 alone, alisertib alone or both drugs) was “Rash”. For the same compound, the “Dose reduction of the drug required” value in data set [6] (combination treatment, all dose levels) is on record as 3 patients. In data set [6] (daily, continuous dosing, oral), the “MTD / RP2D of TAK-228 in combination with alisertib” value is recorded as 2 mg.
